Source: PubChem (Johns Hopkins Ion Channel Center)
Hits are enriched below; roughly 3.5% of the tested compounds scored in any of these assays.
MrgX1 antagonist: antagonists of human MrgX1 receptor. Q96LB2. B-score at 10 µM. AID 588676. actives 1.3% (n = 310,000). MRGX1-HEK293 calcium flux, Fluo-4, BAM8-22 antagonism; hits give low values;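 active = calcium-response B-score plate-corrected more than 3 library SD below zero, starting fluorescence within 5 deviations, no agonist response on first addition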;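 note: peak minus trough fluorescence over baseline after final BAM8-22 challenge near maximal dose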
Target sequence (Q96LB2 whole entry, looked up): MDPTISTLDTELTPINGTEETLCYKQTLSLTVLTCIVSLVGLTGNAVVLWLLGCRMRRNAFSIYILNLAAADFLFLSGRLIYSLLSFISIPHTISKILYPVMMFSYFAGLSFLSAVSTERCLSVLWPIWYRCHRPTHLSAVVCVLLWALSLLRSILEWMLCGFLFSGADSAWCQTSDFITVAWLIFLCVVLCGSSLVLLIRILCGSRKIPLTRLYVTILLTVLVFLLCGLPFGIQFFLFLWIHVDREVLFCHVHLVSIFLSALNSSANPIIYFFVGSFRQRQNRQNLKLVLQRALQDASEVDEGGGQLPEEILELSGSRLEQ
RGS4 inh: human RGS4 inhibition | HEK293 M3R/RGS4 inducible, Fluo-4 calcium flux; hits give high values; triggered by carbachol at its EC20 | actives 0.45% (n = 310,000) | B-score at 10 µM | P49798;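 active = B-score, a plate-corrected calcium signal, over three deviations above library mean, with baseline fluorescence within five deviations of library mean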;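 note: RGS4 expression induced by doxycycline in cells with stable M3 receptor; B-score is computed from the integrated fluorescence ratio over baseline after carbachol; higher B-score means a larger calcium signal and so more RGS4 inhibition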
Target sequence (P49798 whole entry, looked up): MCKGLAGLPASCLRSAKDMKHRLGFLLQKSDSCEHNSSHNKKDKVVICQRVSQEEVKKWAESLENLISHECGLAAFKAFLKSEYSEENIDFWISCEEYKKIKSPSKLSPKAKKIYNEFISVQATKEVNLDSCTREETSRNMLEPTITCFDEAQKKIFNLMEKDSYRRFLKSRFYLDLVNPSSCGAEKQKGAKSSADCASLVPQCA
MrgX1 ag: human MrgX1 receptor agonism, primary screen; actives 0.44% (n = 310,000); B-score at 10 µM; Q96LB2; MrgX1-HEK293 cells, Fluo-4 calcium fluorescence, agonist mode; hits give high values;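 active = calcium response B-score plate-corrected fluorescence ratio at least 3 library SD, with starting fluorescence B-score inside 5 SD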
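System – MrgX1-expressing HEK293 cells · Incubation – cells plated overnight, dye loaded 0.5 h 37 °C, 0.5 h room temperature · Technique – kinetic Fluo-4 NW fluorescence of intracellular calcium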
RGS4 act: RGS4 potentiation or activation; HEK293 M3R/inducible RGS4, carbachol calcium flux Fluo4; hits give low values; B-score at 10 µM; actives 0.92% (n = 310,000);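 active = B-score of the integrated calcium signal more than 4 SD below the library mean, with starting fluorescence not abnormally high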;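 note: negative B-score means reduced calcium response which marks RGS4 activation or potentiation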
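Material: M3R-expressing HEK293 line, RGS4 induced by doxycycline | Schedule: Overnight RGS4 induction, 30 min dye load 37 °C, 20 min compound RT | Measured by: Fluo4 fluorescence kinetic imaging of calcium | Read-out: Integrated calcium ratio converted to B score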
MrgX1 allo act: human MrgX1 positive allosteric modulation, primary screen; B-score at 10 µM; actives 0.63% (n = 310,000); AID 588675; MrgX1-HEK293, Fluo-4 calcium flux, FDSS; hits give high values; Q96LB2;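 active = plate-corrected calcium response at least 3 library SD above typical, normal starting fluorescence, not activating the receptor alone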;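 note: compound read alongside a low EC10 to EC30 dose of BAM8-22 agonist; peak minus trough fluorescence over baseline measured at the second addition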
RGS4 inh valid: RGS4 inhibitor validation. HEK293 M3R/RGS4, carbachol calcium Fluo-4 fluorescence; carbachol added at its EC20; 0 = buffer wells, 100 = carbachol control. shares compounds with RGS4 inh. calcium response, % at 10 µM. actives 65% (n = 1,700). AID 492999;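 active = duplicate-averaged calcium response above the buffer-only control mean plus 5 SD of those controls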;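 note: integrated fluorescence ratio F max minus min over baseline F0; higher response in RGS4-induced cells means RGS4 inhibition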
RGS4 uninduced: non-induced cell nonspecific activity of RGS4 inhibitors; activity (percent), % at 10 µM; shares compounds with RGS4 inh; actives 20% (n = 1,900); HEK293 M3R non-induced, carbachol calcium Fluo-4; submaximal (EC20) carbachol stimulus; buffer wells 0%, carbachol control wells 100%; call rule not given here;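 note: RGS4 induction absent so cells express M3R without RGS4; higher means more calcium signal and flags a non-specific hit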
RGS4 inh ctr2: second RGS4 inhibitor counter-screen in uninduced cells lacking carbachol; shares compounds with RGS4 inh; HEK293 M3R/RGS4 non-induced, Fluo-4 calcium, no carbachol; normalised: buffer wells 0%, carbachol wells 100%; calcium response (agonist-mode artifact), % at 10 µM; actives 22% (n = 1,900); AID 493001;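 active = duplicate-averaged calcium rise in uninduced cells above buffer wells' mean plus 5 SD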
An asterisk follows results filed as active; i = inactive; / = not tested or not shown.

SMILES	MrgX1 antagonist	RGS4 inh	MrgX1 ag	RGS4 act	MrgX1 allo act	RGS4 inh valid	RGS4 uninduced	RGS4 inh ctr2
O=C(CSc1ncn[nH]1)Nc1ccc(Cl)c(S(=O)(=O)N2CCOCC2)c1	i	i	i	i	i	/	/	/
Cc1ccc(CSCC(=O)Nc2ccc(N3CCOCC3)cc2N2CCOCC2)cc1	i	i	i	i	i	/	/	/
CCOC(=O)C1=C(C)n2c(s/c(=C/c3cccc([N+](=O)[O-])c3)c2=O)=NC1c1ccc(O)c(OC)c1 (stereo unspecified)	i	34*	i	i	i	66%*	34%*	20%*
O=C(COc1cccnc1[N+](=O)[O-])Nc1cc(S(=O)(=O)N2CCCCC2)ccc1Cl	i	i	i	i	i	/	/	/
NNc1nc(Nc2ccc([N+](=O)[O-])cc2)nc(N2CCCCCC2)n1	i	5.7*	i	i	i	i	i	i
COc1ccccc1C(=O)Nc1ccnn1C1CCN(Cc2ccn[nH]2)CC1	i	i	i	i	i	/	/	/
COc1ccc(CCc2nnc(CCC(=O)NCc3ccc4ncccc4c3)o2)cc1	i	i	i	i	i	/	/	/
c1ccc2c(c1)nc(N1CCCCC1)c1ccccc12	i	7.6*	i	i	i	54%*	84%*	i
COc1ccccc1Oc1ncnc2sccc12	i	i	i	i	i	/	/	/
CC(=N\Nc1ccc(Cl)cc1)/C(=N/O)C(=O)Nc1ccccc1	i	5.7*	i	i	i	14%*	i	i
Cc1cccc(N2CCN(C(=O)c3c(Cl)cnn3C)CC2)c1C	i	i	i	i	i	/	/	/
CCCCn1c(N)c(N(CCOC)C(=O)c2ccc(-c3ccc(C(C)=O)cc3)o2)c(=O)[nH]c1=O	i	i	i	i	i	/	/	/
O=C(NCCc1nnc2ccc(N3CCCCCC3)nn12)c1ccccc1F	i	i	i	i	i	/	/	/
CCC(C)[C@H]1CNCCN1CCc1cc(C(F)(F)F)cc(C(F)(F)F)c1 (stereo partly specified)	i	i	i	i	i	/	/	/
NC(=O)CC(NC(=O)Cc1ccc(Cl)cc1)c1ccc(NC2CCCCCCC2)c([N+](=O)[O-])c1 (stereo unspecified)	i	4.7*	i	i	i	11%*	i	i
CCCC(=O)Nc1nc(-c2ccc(OC)cc2)cs1	i	i	i	i	i	/	/	/
CC(OC(=O)c1ccc(NS(=O)(=O)c2ccc3[nH]c(=O)[nH]c3c2)cc1)C(=O)Nc1ccc(Cl)cc1 (stereo unspecified)	i	i	i	i	i	i	i	i
COc1ccc([N+](=O)[O-])cc1/C=N/Nc1nc(N2CCCCC2)nc(N2CCCCC2)n1	i	4.8*	i	i	i	10%*	i	i
CCOC(=O)COc1ccccc1/C=C\[N+](=O)[O-]	i	19*	i	i	i	70%*	i	11%*
NC(=S)N/N=C/c1ccc(-n2nncc2-c2ccc(Cl)cc2)cc1	i	39*	i	i	i	23%*	64%*	i
O=C1CCCN1CCCNS(=O)(=O)c1ccc(Br)cc1	i	i	i	i	i	/	/	/
Cc1cccc(NC(=O)CC(=O)Nc2cccc(C)c2)c1	i	i	i	i	i	/	/	/
CCn1nc(NS(=O)(=O)c2ccc(F)cc2)c2cc3cccc(C)c3nc21	i	i	i	i	i	i	i	i
CCc1ccc(N2CC(C(=O)N/N=C/c3cc([N+](=O)[O-])ccc3O)CC2=O)cc1 (stereo unspecified)	i	i	i	i	i	/	57%*	i
CSc1ccc(/C=C/C(=O)c2c(O)cc(C)oc2=O)cc1	i	6.1*	i	i	i	24%*	i	7.5%*
SMILES	MrgX1 antagonist	RGS4 inh	MrgX1 ag	RGS4 act	MrgX1 allo act	RGS4 inh valid	RGS4 uninduced	RGS4 inh ctr2
O=c1[nH]c2cc3c(cc2cc1CN(Cc1cccs1)Cc1nnnn1Cc1ccco1)OCCO3	i	7*	i	i	i	i	i	i
CC(O)CNc1cnccn1 (stereo unspecified)	i	i	i	i	i	/	/	/
CCOc1ccc(/C=C/[N+](=O)[O-])c2ccccc12	i	23*	42*	i	i	45%*	i	27%*
O=C(O)c1ccc2c(c1)OCCCO2	i	i	i	i	i	/	/	/
COc1ccc(S(=O)(=O)Nc2ccc(O)c3ccccc23)cc1	i	6.8*	i	i	i	10%*	i	i
CCOC(=O)CSC1=NC(=O)/C(=C\c2ccc(OC(C)=O)cc2)S1	i	18*	i	i	i	38%*	i	9.0%*
CSc1sc(C(=O)N(C)C)c2c1S(=O)(=O)N(C)c1ccccc1-2	i	i	i	i	i	/	/	/
CCOc1cccc(-c2c(C(=O)N/N=C/c3ccc(C)o3)nnn2-c2nonc2N)c1	i	i	i	i	i	i	i	i
CC1CCN(c2nc(N3CCCCC3)nc(N3CCCCC3)n2)CC1	i	8.7*	i	i	i	44%*	55%*	i
O=c1cc(-c2ccc(Cl)cc2)nc(N2CCN(c3ccccc3)CC2)[nH]1	i	9.7*	i	i	i	i	32%*	i
CCN1/C(=C/c2ccc3ccccc3[n+]2CCCS(=O)(=O)[O-])C=Cc2cc(C)ccc21	i	i	i	i	i	/	/	/
O=C1Nc2ccc(S(=O)(=O)N3CCCC3C(=O)O)c3cccc1c23 (stereo unspecified)	i	5.5*	i	i	i	i	i	i
COc1ccccc1CC(=O)NNC(=O)CN(C)S(=O)(=O)c1ccc(Cl)cc1	i	i	i	i	i	/	/	/
Cc1ccc2nc(SCC(=O)O)nc(C)c2c1	i	i	i	i	i	/	/	/
NNC(=O)c1nc[nH]c1C(=O)Nc1ccccn1	i	15*	i	i	i	5.0%*	i	i
N#CCCN(C(=O)COC(=O)C1=NNC(=O)CC1)c1ccccc1	i	i	i	i	i	/	/	/
O=C(Nc1ccccc1)C(Cl)C(=O)c1ccccc1 (stereo unspecified)	i	9.1*	i	i	i	30%*	38%*	i
